As a reminder, the MIC is the least concentration at which growth counts as inhibited.

The source of these data is ChEMBL document CHEMBL3045839, “Curcumin, a known phenolic from Curcuma longa, attenuates the virulence of Pseudomonas aeruginosa PAO1 in whole plant and animal pathogenicity models” (2008).

Assay [1] has as its system Pseudomonas aeruginosa. The assay can be described thus: Inhibition of biofilm formation of Pseudomonas aeruginosa PAO1 at 2 to 3 ug/mL by confocal scanning laser microscopy. It is filed as functional, organism-based. The gist of the method: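 PAO1 grown on two-well Permanox slides with curcumin 2–3 µg/mL. Stained with a LIVE/DEAD BacLight kit (SYTO 9/propidium iodide) 48 h postinoculation and imaged by confocal laser scanning microscopy with a 10× objective. Repeated twice, three replicates each.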

Assay [2] concerns Pseudomonas aeruginosa. The assay can be described thus: Inhibition of biofilm formation of Pseudomonas aeruginosa PAO1 at 1.5 to 3 ug/mL by crystal violet staining method. It is filed as functional, organism-based. In short, it runs like this: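 Static biofilm in polypropylene tubes with LB containing curcumin 1.5–3.0 µg/mL from the start of incubation; ethanol equalized across tubes. Crystal violet staining, ethanol solubilization, OD read. Three replicates.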

The test system of assay [3] is Pseudomonas aeruginosa. The assay can be described thus: Growth inhibition of Pseudomonas aeruginosa PAO1 planktonic forms. It is filed as functional. In short, it runs like this:
(§1)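 PAO1 grown in LB with curcumin 0.5–30.0 µg/mL from an initial OD600 of 0.02; compound predissolved in ethanol, final solvent ≤0.02% v/v. OD600 read every 5 h up to 25 h; colony counts taken. n = 6, standard error.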

Assay [4] has as its system Pseudomonas aeruginosa. Nature of the assay: Growth inhibition of Pseudomonas aeruginosa PAO1 planktonic forms at >5 ug/mL. It is filed as functional, organism-based. In short, it runs like this:
as §1

In assay [5] the test system is Pseudomonas aeruginosa. The assay can be described thus: Down regulation of rhlA expression in Pseudomonas aeruginosa PAO1 at 3 ug/mL by microarray gene expression analysis. It is filed as functional, organism-based. The gist of the method:
(§2)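 PAO1 grown in triplicate in LB with curcumin 3 µg/mL, starting at OD600 ~0.02, at 37 °C and 200 rpm for 10 h (~2 OD600). RNA was isolated from 5 mL of culture, and 10 µg was amplified for microarray expression analysis.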

In assay [6] the test system is Pseudomonas aeruginosa. Nature of the assay: Down regulation of lasI expression in Pseudomonas aeruginosa PAO1 at 3 ug/mL by microarray gene expression analysis. It is filed as functional, organism-based. In short, it runs like this: as §2
For assay [7], the system named is Pseudomonas aeruginosa. Nature of the assay: Down regulation of virulence factor production in Pseudomonas aeruginosa PAO1 assessed as reduction in elastase production at 1 to 5 ug/mL relative to untreated control. It is filed as functional. In short, it runs like this:
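Culture grown with or without curcumin for 24 h at 37 °C in PTSB (5% peptone, 0.25% tryptic soy broth). Filtered supernatant was added to elastin-congo red in 10 mM Na2HPO4, pH 7, and shaken for 4 h at 37 °C. After centrifugation, OD495 was read and normalised to cell density.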

The subject of assay [8] is Pseudomonas aeruginosa. The assay can be described thus: Down regulation of virulence factor production in Pseudomonas aeruginosa PAO1 assessed as reduction in protease production at 1 to 5 ug/mL relative to untreated control. It is filed as functional. The gist of the method:
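Culture grown with or without curcumin for 24 h at 37 °C in PTSB (5% peptone, 0.25% tryptic soy broth). Filtered supernatant was incubated with 0.8% azocasein in 50 mM K2HPO4, pH 7, for 3 h at 25 °C. The reaction was stopped with 1.5 M HCl, kept on ice 30 min and centrifuged. NaOH was added, OD440 read and normalised to cell density.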

The subject of assay [9] is Pseudomonas aeruginosa. The assay can be described thus: Down regulation of virulence factor production in Pseudomonas aeruginosa PAO1 assessed as reduction in pyocyanin production at 1.5 to 3 ug/mL. It is filed as functional. The arrangement: scale not given: the % may be the effect or the level left. The gist of the method:
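PAO1 grown in LB with or without curcumin (1.5–3 µg mL-1) and harvested. Pyocyanin was extracted and estimated by the Mahajan-Miklos method, then normalised against live cell numbers.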

The test system of assay [10] is Pseudomonas aeruginosa. Nature of the assay: Down regulation of phzD expression in Pseudomonas aeruginosa PAO1 at 3 ug/mL by microarray gene expression analysis. It is filed as functional, organism-based. In short, it runs like this: as §2
Assay [11] concerns Pseudomonas aeruginosa. Nature of the assay: Effect on QS system related genes in Pseudomonas aeruginosa PAO1 at 3 ug/mL by microarray gene expression analysis. It is filed as functional, organism-based. The gist of the method: as §2
Assay [12] relates to Pseudomonas aeruginosa. Nature of the assay: Antimicrobial activity against Pseudomonas aeruginosa PAO1 infected in Arabidopsis thaliana Col-0 assessed as change in bacterial count in presence of AHL/3-oxo-HSL. It is filed as functional, organism-based. In short, it runs like this:
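Col-0 seedlings in liquid MS medium inoculated with PAO1 (OD600 0.02–0.04, ~2.8 × 10^8 cells/mL) plus curcumin 3.0 µg/mL, with or without exogenous AHL/3-oxo-HSL. Roots harvested after 7 days; bacteria enumerated as CFU per gram fresh weight. Triplicate experiments.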

Assay [13] concerns Pseudomonas aeruginosa. The assay can be described thus: Antimicrobial activity against Pseudomonas aeruginosa PAO1 infected in Arabidopsis thaliana Col-0 assessed as inhibition of biofilm formation in roots at 3 ug/mL measured 7 days post dose. It is filed as functional, organism-based. In short, it runs like this:
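Ten-day-old Col-0 plants in 2 mL liquid MS medium were inoculated with PAO1 (OD600 0.02–0.04) with curcumin 3.0 µg/mL added alongside the bacteria. Root-surface biofilm was imaged by confocal microscopy after BacLight live/dead staining.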

The test system of assay [14] is Pseudomonas aeruginosa. Nature of the assay: Antimicrobial activity against Pseudomonas aeruginosa PAO1 infected in Arabidopsis thaliana Col-0 assessed as protection against infection of roots at 3 ug/mL measured 7 days post dose. It is filed as functional, organism-based. The gist of the method: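 In vitro root pathogenicity: ten-day-old Col-0 plants (n = 20 per treatment) in 2 mL liquid MS medium were inoculated with PAO1 at OD600 0.02–0.04 (~2.8 × 10^8 cells/mL), with curcumin 3.0 µg/mL added together with the bacteria. A non-inoculated control was kept. Plant mortality was recorded 7 days after inoculation; triplicate experiments.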

Assay [15] deals with Pseudomonas aeruginosa. Nature of the assay: Down regulation of QS system in Pseudomonas aeruginosa PAO1 assessed as reduction in total homoserine lactone production at 5 ug/mL by HPLC relative to untreated control. It is filed as functional.
Assay [16] deals with Pseudomonas aeruginosa. Nature of the assay: Down regulation of QS system in Pseudomonas aeruginosa PAO1 assessed as reduction in C4-HSL production at 1 ug/mL by HPLC. It is filed as functional. Also on record: scale not given: the % may be the effect or the level left.
The test system of assay [17] is Pseudomonas aeruginosa. Nature of the assay: Down regulation of QS system in Pseudomonas aeruginosa PAO1 assessed as reduction in 3-oxo-C12-HSL production at 1 ug/mL by HPLC. The arrangement: scale not given: the % may be the effect or the level left. It is filed as functional.

Values after ≈ are worked out from the molar mass of the structure shown. Active and inactive are the calls of the source. The calls are words filed in the database; no cut-off is given here. Where only a bound is given, the exact number is not on record here.

Consider `COc1cc(/C=C/C(=O)CC(=O)/C=C/c2ccc(O)c(OC)c2)ccc1O` [CURCUMIN], for which the inhibition entry in the assay on Pseudomonas aeruginosa [1], in the assay on Pseudomonas aeruginosa [2], in the assay with Pseudomonas aeruginosa [13] and in the assay on Pseudomonas aeruginosa [14] was “Active” each time. Further, in the assay on Pseudomonas aeruginosa [3], the minimal inhibitory concentration (MIC) came to 30 µg/mL (≈ 81.4 µM). Further, the “growth inhibition (GI)” value in the assay on Pseudomonas aeruginosa [4] was “inactive”. The outcome with Pseudomonas aeruginosa [5], with Pseudomonas aeruginosa [6], in the assay on Pseudomonas aeruginosa [10] and in the assay with Pseudomonas aeruginosa [11] was Active. The “fold change (FC)” value in the assay on Pseudomonas aeruginosa [7] was determined as 2; in the assay with Pseudomonas aeruginosa [8] it was 2; in the assay on Pseudomonas aeruginosa [15], 3. Moreover, the Activity in the assay with Pseudomonas aeruginosa [9] is reported as 60%; with Pseudomonas aeruginosa [16], above 2%; in the assay on Pseudomonas aeruginosa [17] it was 25%. Moreover, the outcome in the assay with Pseudomonas aeruginosa [12] was inactive.
